# Experiments:
# Type in all cases: functional, cell-based
# VCaP = experiment: Antiproliferative activity against human VCaP cells assessed as reduction in cell viability
# Method in brief: (§1)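 Human prostate cancer cells taken from exponential-phase culture, seeded at 8000–12,000 cells/well and allowed 24 h recovery. Compounds then added at 10 half-log concentrations in triplicate, with medium-only controls, for a total 96 h exposure. After a PBS wash, cells stained with propidium iodide plus 0.1% Triton X-100 for 1–2 h at room temperature. Fluorescence read (ex 530/em 620 nm) as attached viable cells. IC50 from 4-parameter curve fit, geometric mean of three independent experiments.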
# CWR22R = experiment: Antiproliferative activity against human 22Rv1 cells assessed as reduction in cell viability; method in brief: as §1
# LNCaP = experiment: Antiproliferative activity against human LNCaP cells assessed as reduction in cell viability
# Method in brief: as §1, with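 “temperature.” for “temperature. Fluorescence read (ex 530/em 620 nm) as attached viable cells.”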
# DU-145 = experiment: Antiproliferative activity against human DU-145 cells assessed as reduction in cell viability; method in brief: as §1
SMILES,IC50 (VCaP) [µM],"IC50 (CWR22R; Homo sapiens, 22Rv1) [µM]","IC50 (LNCaP; Homo sapiens, LNCaP) [µM]","IC50 (DU-145; Homo sapiens, DU-145) [µM]",IC50 (CWR22R; cwr22r) [µM],IC50 (LNCaP; lncap) [µM],IC50 (DU-145; du-145) [µM]
CC(O)(C[S+]([O-])c1ccccc1OC(F)(F)F)C(=O)Nc1ccc([N+](=O)[O-])cc1C(F)(F)F (stereo not drawn),20.7,15.2,9.09,31.1,–,–,–
CC(O)(C[S+]([O-])c1ccc(OC(F)(F)F)cc1)C(=O)Nc1ccc([N+](=O)[O-])cc1C(F)(F)F (stereo not drawn),> 100,> 100,> 100,> 100,–,–,–
CC(O)(C[S+]([O-])c1ccc(F)cc1F)C(=O)Nc1ccc([N+](=O)[O-])cc1C(F)(F)F (stereo not drawn),> 100,51.1,24.4,> 100,–,–,–
CC(O)(C[S+]([O-])c1ccc(C(F)(F)F)cn1)C(=O)Nc1ccc([N+](=O)[O-])cc1C(F)(F)F (stereo not drawn),> 100,> 100,> 100,> 100,–,–,–
CC(O)(C[S+]([O-])c1ccc(C(F)(F)F)cc1)C(=O)Nc1ccc([N+](=O)[O-])cc1C(F)(F)F (stereo not drawn),24.2,21.1,25.6,36.5,–,–,–
CC(O)(C[S+]([O-])c1ccc(OC(F)(F)F)cc1)C(=O)Nc1ccc(C#N)c(C(F)(F)F)c1 (stereo not drawn),53.5,41.2,36.2,52.1,–,–,–
CC(O)(C[S+]([O-])c1ccccn1)C(=O)Nc1ccc([N+](=O)[O-])cc1C(F)(F)F (stereo not drawn),100,> 100,> 100,> 100,–,–,–
CC(O)(C[S+]([O-])c1ccccn1)C(=O)Nc1ccc(C#N)c(C(F)(F)F)c1 (stereo not drawn),> 100,> 100,> 100,> 100,–,–,–
"CC(O)(C[S+]([O-])c1ccc(F)c(F)c1)C(=O)Nc1ccc([N+](=O)[O-])cc1C(F)(F)F (single isomer, unassigned)",> 100,> 100,> 100,> 100,–,–,–
CC(O)(C[S+]([O-])c1ccc(C(F)(F)F)cn1)C(=O)Nc1ccc(C#N)c(C(F)(F)F)c1 (stereo in doubt; form 1),> 100,65.5,95.4,100,–,–,–
CC(O)(C[S+]([O-])c1ccc(C(F)(F)F)cn1)C(=O)Nc1ccc(C#N)c(C(F)(F)F)c1 (stereo in doubt; form 2),–,–,–,–,77,> 100,> 100
